From PubChem
SF-1 act: activates the human nuclear receptor SF-1; CHO-K1 Gal4-SF-1 LBD luciferase reporter; % increase over DMSO SF-1-specific signal; activation, % at 10 µM; actives 1.9% (n = 65,000);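 active means activation above the mean activation of all tested compounds plus 3 SD, cut at about 50% in these data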
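Assay system – CHO-K1 cells with Gal4–hSF-1 LBD chimera plus Gal4-driven luciferase · Quantity – 4,000 cells per well · Times – compound added 1 h post-seeding, 20 h exposure at 37 °C, 5% CO2 · Measured by – luciferase light emission · Benchmarks – DMSO and mock-transfected background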
D1 allo mod: allosteric modulators of human D1 dopamine receptor; HEK293 D1, CRE-luciferase, dopamine EC30 potentiation; actives deviate in either direction; P21728; B-score at 10 µM; actives 5.9% (n = 58,000); AID 641;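 active means luminescence count or its row- and column-corrected plate score outside the 99.7% band of the plate's sample wells, on either side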
RORA act: activators of human nuclear receptor RORA; P35398; CHO-K1 Gal4-RORA LBD luciferase reporter, luminescence; percent increase over mock-subtracted basal signal; activation, % at 10 µM; actives 1.5% (n = 65,000); AID 560;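 active means activation above the mean of all tested compounds plus 3 SD, cut at about 49% in these data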;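 further: 0% = DMSO-treated RORA cells and 100% = added signal equal to DMSO minus mock-transfected cells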
JNK3 inh: inhibitors of human JNK3 kinase; P53779; purified JNK3 kinase activity, HTS; inhibition, % at 8 µM; actives 0.61% (n = 60,000); AID 746; in the data active means inhibition above about 17%;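 further: 0% = DMSO and 100% = reference inhibitor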
Target sequence (P53779 whole entry, looked up): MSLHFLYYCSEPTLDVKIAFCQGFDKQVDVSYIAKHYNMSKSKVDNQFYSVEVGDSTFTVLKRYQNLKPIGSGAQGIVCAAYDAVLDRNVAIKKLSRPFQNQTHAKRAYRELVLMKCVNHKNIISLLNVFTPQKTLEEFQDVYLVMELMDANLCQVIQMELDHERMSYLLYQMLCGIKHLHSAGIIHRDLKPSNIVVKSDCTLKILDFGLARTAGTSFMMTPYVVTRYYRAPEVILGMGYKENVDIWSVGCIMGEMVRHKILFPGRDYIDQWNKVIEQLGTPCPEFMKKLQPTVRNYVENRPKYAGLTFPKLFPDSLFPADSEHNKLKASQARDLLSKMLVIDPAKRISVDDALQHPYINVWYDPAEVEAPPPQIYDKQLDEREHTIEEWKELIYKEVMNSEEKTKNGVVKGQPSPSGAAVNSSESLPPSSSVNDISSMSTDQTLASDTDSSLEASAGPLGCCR
HEK293 NFkB inh: lowers PMA/ionomycin-induced NF-kB signal in HEK293 cells; inhibition, % at 3 µM; actives 0.21% (n = 62,000); HEK-293 NF-kB luciferase reporter, luminescence;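 active means inhibition above the mean of all tested compounds plus 3 SD, cut at about 40% in these data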;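 further: 0% = stimulated DMSO wells and 100% = 10 µM reference inhibitor 5653914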
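System – HEK-293 cells with stable firefly luciferase reporter driven by four HIV NF-kB elements · Doses – one dose, 3 µM · Schedule – 1 h compound pre-incubation, 16 h PMA/ionomycin at 37 °C · Technique – luminescence from luciferase substrate reagent · Measure – percent inhibition normalized per plate to DMSO and reference-inhibitor controls · Replicates – tested once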
D1 mod confirm: D1 receptor (human) allosteric modulation, confirmed | HEK293 D1 CRE-luciferase, dopamine EC30 potentiation; active compounds read high | shares compounds with D1 allo mod | AID 642 | actives 88% (n = 2,200) | luminescence at 10 µM;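 active means luminescence in either of two replicates above the same-plate mean plus 3 SD of the low-dose dopamine control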
D1 no dopamine: activates D1 CRE-luciferase signal without dopamine present | shares compounds with D1 allo mod | HEK293 D1 CRE-luciferase, luminescence, no dopamine; active compounds read high | luminescence at 10 µM | actives 0.8% (n = 1,900); in the data active means luminescence above about 3900
Isoprot counter: alters isoproterenol CRE-luciferase response in HEK293 cells; shares compounds with D1 allo mod; HEK293 D1 CRE-luciferase, isoproterenol EC30 counter-screen; calls only at 10 µM; actives 63% (n = 2,200); AID 647;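 active means luminescence in either replicate above plate mean of wells with a partly effective reference agonist dose plus 3 SD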;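 further: isoproterenol raises cAMP through native beta-adrenoceptor Gs so signal bypasses D1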
* = called active by the depositor; i = inactive; x = no result given; + = active, no number. An excerpt weighted towards active compounds, which were near 7.9% of everything screened.

SMILES	SF-1 act	D1 allo mod	RORA act	JNK3 inh	HEK293 NFkB inh	D1 mod confirm	D1 no dopamine	Isoprot counter
CCOC(=O)c1cnn2c(C(F)(F)F)cc(-c3ccco3)nc12	0.8	0.973	-5.6	3.4	-2.7	x	x	x
Cn1c(CCNC(=O)c2ccccc2F)nnc1SCc1nc2ccccc2c(=O)[nH]1	2.4	0.0377	0.3	6.2	7.3	x	x	x
c1nc(N2CCOCC2)c2sc3nc(N4CCOCC4)c4c(c3c2n1)CCCC4	-12.6	0.545	4.3	5.9	7.6	x	x	x
CCCc1nc2ccccc2c(=O)n1-c1c(C)n(C)n(-c2ccccc2)c1=O	-10.5	-1.46	-16.2	2.1	6.2	x	x	x
CCc1ccccc1NC(=O)CSc1nnc(-c2ccco2)n1N	2.9	-1.39	-7.4	-7.9	6.3	x	x	x
COC(=O)c1ccc(-n2nnnc2SCC(=O)N2CCCCC2)cc1	17.8	2.71	7.8	4.0	7.4	x	x	x
COc1ccc(NS(=O)(=O)c2ccc(NS(=O)(=O)c3ccc(C)cc3)cc2)nn1	-1.2	-0.888	6.3	-3.9	14.8	x	x	x
CCC(NC(C)C)C(O)c1ccc(O)c(O)c1 (stereo not given)	12.4	12.7*	18.3	5.2	x	9904*	3836*	+
O=C(CCNS(=O)(=O)c1ccc2c(c1)CCC(=O)N2)NCc1ccc2c(c1)OCO2	-22.2	2.86*	8.5	2.1	7.9	6928*	1720	i
Cc1csc2nc(CNC(=O)C3CCCCC3)cn12	-4.2	2.99*	18.6	3.8	-3.8	7124	1524	i
CCOC(=O)c1[nH]c2ccccc2c1NC(=O)C(C)(C)C	-4.9	4.46*	-30.6	0.5	22.8	7700*	1592	i
COc1ccc(CN(C(=O)c2ccco2)c2ccc(C)cc2)cc1OC	5.4	10.1*	-22.5	7.6	9.1	22164*	1620	+
CCC(C)Sc1nc2c(c(=O)[nH]c(=O)n2C)n1C (stereo not given)	-5.6	2.52	33.8	-2.8	10.1	x	x	x
COc1cccc(/C=N/n2c(SC)nnc2-c2ccccc2)c1OC	-0.2	5.95*	0.6	1.0	4.5	8100*	1656	+
O=C(O)C(c1ccccc1)N1CCCC1 (stereo not given)	8.5	-0.718	3.5	x	9.2	x	x	x
CCC1S/C(=C(\C#N)C(N)=O)N(c2ccc(F)cc2)C1=O (stereo not given)	-3.1	4.98*	-10.6	30.7*	6.0	9908*	x	+
CCCCn1c(NCCC)nc2c1c(=O)[nH]c(=O)n2C	-1.9	5.86*	-7.0	-3.4	13.8	9640*	1280	i
Cc1cc(Nc2ccc(F)c(Cl)c2)n2ncnc2n1	12.7	4.32*	3.4	-0.7	22.9	8188*	1652	+
O=C(CSc1ncnc2c1oc1ccccc12)Nc1ccccc1C(F)(F)F	-2.6	0.924	1.4	4.2	16.4	x	x	x
CN(C)S(=O)(=O)c1cccc(-c2nnc(SCc3ccc4c(c3)OCCO4)o2)c1	4.6	x	-4.5	0.8	18.3	x	x	x
NC(=O)C1CCN(c2nc(C3CC3)nc3c2nnn3Cc2ccccc2)CC1	9.6	14.8*	-6.9	-3.0	14.8	24680*	1492	+
CCOc1cc2[nH]c(=O)n(CC3CCC(C(=O)NC(C)CC)CC3)c(=O)c2cc1OCC (stereo not given)	-4.7	0.0848	-23.4	5.0	12.3	x	x	x
O=C(c1cccn2c(=O)c3cc(Cl)ccc3nc12)N1CCN(Cc2ccc3c(c2)OCO3)CC1	3.0	2.99*	-9.7	x	16.2	6868*	1600	i
CCC(=O)N1CCCc2cc(S(=O)(=O)N3CCN(c4ccccn4)CC3)ccc21	35.2	0.00703	14.1	-1.7	7.1	x	x	x
CCCc1cc(Nc2cccc(OC)c2)n2ncnc2n1	-3.7	5.19*	-20.5	8.0	15.1	10608*	x	+
SMILES	SF-1 act	D1 allo mod	RORA act	JNK3 inh	HEK293 NFkB inh	D1 mod confirm	D1 no dopamine	Isoprot counter
CCOC(=O)c1ccc(N2CN=C3SCC(=O)N3C2)cc1	-15.7	3.07*	-3.4	-0.1	15.7	5848*	1596	i
CC(c1ccco1)N(C(=O)CSc1ccc(Br)cc1)c1ccccn1 (stereo not given)	0.5	-1.11	-15.2	1.9	14.2	x	x	x
Cc1nc2sc(C)c(C)c2c(=O)o1	-4.9	x	-16.7	9.7	x	x	x	x
Cc1cc(NC(=O)NC(=O)c2cccc(OC(F)(F)C(F)F)c2)n[nH]1	81.3*	0.156	52.4*	2.6	-33.1	x	x	x
CSc1nc(-c2ccco2)nn1S(=O)(=O)c1ccccc1	4.5	6.62*	8.9	7.8	15.5	19196*	1648	+
COc1ccc(C(c2nnnn2Cc2cccs2)N2CCN(c3ccccc3F)CC2)cc1 (stereo not given)	-2.5	-0.624	-17.0	2.0	14.1	x	x	x
CCOc1ccc(-c2nc(CSc3nncs3)cs2)cc1OC	4.1	22.9*	2.4	x	9.7	21360*	x	+
CCOC(=O)c1c(NC(=O)CNCCO)sc(C)c1C	2.1	0.104	-6.3	2.9	17.2	x	x	x
COc1ccc(N2CC(O)=C(c3nc4ccccc4s3)C2=N)c(OC)c1	-0.4	x	3.0	3.2	15.0	x	x	x
CCOc1ccccc1CN1C(=O)NC(C)(c2ccccc2)C1=O (stereo not given)	1.8	-0.6	8.6	3.2	6.9	x	x	x
O=C(COc1ccc(S(=O)(=O)NC2CCCCC2)cc1)Nc1ccc2c(c1)OCCO2	4.3	-0.0885	26.4	-1.7	20.1	x	x	x
CCn1nc(C(=O)NC2=NCCS2)c2ccccc2c1=O	-10.0	2.86*	-2.1	x	10.7	9356*	1640	i
O=C(NC(Cc1ccccc1)C(=O)OCC(=O)N1CCc2ccccc21)c1ccco1 (stereo not given)	8.9	3.09*	10.2	0.5	25.6	5596	1648	i
Cc1cc(O)c(C=Nc2cccc(Cl)c2)c(=O)o1	-0.6	3.78*	-0.5	1.3	3.0	8536*	1512	i
Cc1nnc(SCCn2c(N3CCCC(C)C3)nc3c2c(=O)[nH]c(=O)n3C)s1 (stereo not given)	3.9	4.13*	5.4	2.7	-8.3	9916*	1740	i
COc1ccc(Nc2nc(N)nc(CN3CCc4ccccc4C3)n2)cc1	3.1	2.28	8.0	-4.1	11.6	x	x	x
CCOC(=O)C(NCCCO)c1ccccc1 (stereo not given)	10.2	2.81*	10.8	-3.1	15.2	7136	1552	i
COc1ccc(C2CC(=O)Nc3ccccc3S2(=O)=O)cc1OC (stereo not given)	-6.8	2.86*	8.3	1.1	12.5	9916*	1608	i
Cc1ccc(Nc2nc(Oc3ccc(OCc4ccccc4)nn3)nc(N3CCOCC3)n2)cc1	2.2	1.18	-6.0	3.7	31.2	x	x	x
N#CCc1c(C#N)c(N)nc(N2CCN(S(=O)(=O)c3ccccc3)CC2)c1C#N	3.0	5.49*	11.7	-0.4	15.6	11684*	1432	+
